Structures are written as SMILES.

What is called pKb is −log10 of the Kb, conventionally taken in molar units. For orientation: Ki means a dissociation constant, usually derived from enzyme kinetics or from competition with a known ligand. A high value points to lower affinity.

Experiment [1] concerns the target T1, Alpha-1B adrenergic receptor (Rattus norvegicus) (UniProt P15823).
T1 sequence (whole entry): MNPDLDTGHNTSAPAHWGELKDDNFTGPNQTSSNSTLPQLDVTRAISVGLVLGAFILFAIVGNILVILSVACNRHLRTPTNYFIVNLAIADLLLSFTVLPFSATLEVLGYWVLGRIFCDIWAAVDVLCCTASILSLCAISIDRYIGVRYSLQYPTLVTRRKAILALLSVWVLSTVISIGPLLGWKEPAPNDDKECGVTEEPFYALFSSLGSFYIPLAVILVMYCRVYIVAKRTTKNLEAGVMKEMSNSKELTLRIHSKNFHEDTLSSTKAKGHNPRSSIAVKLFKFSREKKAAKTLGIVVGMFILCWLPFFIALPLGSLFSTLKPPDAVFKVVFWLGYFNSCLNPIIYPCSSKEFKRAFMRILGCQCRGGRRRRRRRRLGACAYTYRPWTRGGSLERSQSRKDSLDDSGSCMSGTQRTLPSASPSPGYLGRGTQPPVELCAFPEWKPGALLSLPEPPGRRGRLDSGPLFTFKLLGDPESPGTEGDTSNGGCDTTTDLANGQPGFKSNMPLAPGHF
As to the kind of experiment: Antagonist activity at alpha1B adrenergic receptor in Wistar rat spleen assessed as inhibition of phenylephrine-induced contraction incubated for 30 mins in presence of beta-adrenoceptor blocker propranolol hydrochloride. The format is functional. The procedure, abridged:
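Spleen bisected longitudinally into strips in Krebs with propranolol 4 μM, held at 1 g and equilibrated 2 h. Two isometric cumulative phenylephrine curves, each followed by 30 min washing. Third curve after 30 min vehicle or antagonist. Potency as pA2 (Schild) or pKB at one concentration (van Rossum). Responses as % of control maximum; n ≥ 4.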

The target of experiment [2] is T2, Alpha-1B adrenergic receptor (Homo sapiens, UniProt P35368).
T2 sequence (P35368 whole entry): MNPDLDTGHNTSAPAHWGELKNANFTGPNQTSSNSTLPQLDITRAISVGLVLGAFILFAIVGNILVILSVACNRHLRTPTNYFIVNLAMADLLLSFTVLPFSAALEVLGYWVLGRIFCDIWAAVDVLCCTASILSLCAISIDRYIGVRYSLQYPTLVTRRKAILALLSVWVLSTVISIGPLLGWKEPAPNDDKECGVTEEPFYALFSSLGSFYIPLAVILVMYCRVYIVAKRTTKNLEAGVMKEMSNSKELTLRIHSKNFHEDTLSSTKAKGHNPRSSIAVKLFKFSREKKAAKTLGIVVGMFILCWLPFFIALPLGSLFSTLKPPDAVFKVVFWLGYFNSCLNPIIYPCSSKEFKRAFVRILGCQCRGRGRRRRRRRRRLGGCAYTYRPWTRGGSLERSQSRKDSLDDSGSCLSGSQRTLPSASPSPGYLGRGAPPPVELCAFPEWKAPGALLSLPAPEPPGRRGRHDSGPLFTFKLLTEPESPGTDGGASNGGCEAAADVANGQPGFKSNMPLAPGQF
As to the kind of experiment: Binding affinity to human alpha1B adrenergic receptor.

Experiment [3] deals with T3, Alpha-1A adrenergic receptor (Homo sapiens, UniProt P35348).
T3 sequence (P35348 whole entry): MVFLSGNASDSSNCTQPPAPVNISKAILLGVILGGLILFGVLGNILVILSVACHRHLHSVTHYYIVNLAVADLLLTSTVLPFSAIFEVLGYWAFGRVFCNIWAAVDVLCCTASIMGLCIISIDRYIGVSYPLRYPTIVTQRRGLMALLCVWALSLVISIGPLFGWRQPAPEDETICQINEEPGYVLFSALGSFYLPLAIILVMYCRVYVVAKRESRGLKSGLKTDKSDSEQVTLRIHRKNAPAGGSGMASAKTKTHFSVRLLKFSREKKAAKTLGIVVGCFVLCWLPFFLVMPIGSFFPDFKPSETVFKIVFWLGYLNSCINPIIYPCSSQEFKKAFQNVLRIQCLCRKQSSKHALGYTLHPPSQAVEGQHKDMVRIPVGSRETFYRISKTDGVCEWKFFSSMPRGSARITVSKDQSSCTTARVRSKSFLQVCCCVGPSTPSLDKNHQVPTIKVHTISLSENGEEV
Nature of the experiment: Displacement of [3H]prazosin from human alpha1A adrenergic receptor expressed in CHO cell membranes after 30 mins by rapid filtration method. The gist of the method: (§1)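 Membranes (30 μg protein) from CHO cells stably transfected with the human α1a, α1b or α1d receptor. Incubated 30 min at 25 °C in 50 mM Tris-HCl pH 7.4 with 0.1–0.4 nM [3H]prazosin and competitor 1 pM–10 μM. Nonspecific binding defined by 10 μM phentolamine. Stopped by rapid filtration through PEI-treated filters. IC50 converted to Ki by Cheng-Prusoff; pKi from 2–3 experiments in triplicate.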
(In general: Loss of bound radioactivity is the signal in a displacement assay; it reports binding, not function.)

For experiment [4], the target named is T2, Alpha-1B adrenergic receptor. Nature of the experiment: Displacement of [3H]prazosin from human alpha1B adrenergic receptor expressed in CHO cell membranes after 30 mins by rapid filtration method. The procedure, abridged: as §1
Experiment [5] has as its target T4, Alpha-1D adrenergic receptor (Homo sapiens, UniProt P25100).
T4 sequence (P25100 whole entry): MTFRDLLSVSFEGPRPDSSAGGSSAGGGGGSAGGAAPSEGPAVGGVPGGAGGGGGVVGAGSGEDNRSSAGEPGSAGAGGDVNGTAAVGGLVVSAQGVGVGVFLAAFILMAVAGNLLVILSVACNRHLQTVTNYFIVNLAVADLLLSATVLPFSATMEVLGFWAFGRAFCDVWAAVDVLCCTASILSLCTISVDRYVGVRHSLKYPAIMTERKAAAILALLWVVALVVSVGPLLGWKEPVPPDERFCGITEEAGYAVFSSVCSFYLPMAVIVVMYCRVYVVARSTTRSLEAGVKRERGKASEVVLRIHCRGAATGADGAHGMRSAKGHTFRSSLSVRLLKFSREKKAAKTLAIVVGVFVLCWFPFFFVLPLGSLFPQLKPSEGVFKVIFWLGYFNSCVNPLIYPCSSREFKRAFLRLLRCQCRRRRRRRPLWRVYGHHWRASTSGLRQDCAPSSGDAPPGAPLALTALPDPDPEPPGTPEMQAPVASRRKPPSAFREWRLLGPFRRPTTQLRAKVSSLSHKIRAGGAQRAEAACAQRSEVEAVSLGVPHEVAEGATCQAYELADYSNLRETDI
Nature of the experiment: Displacement of [3H]prazosin from human alpha1D adrenergic receptor expressed in CHO cell membranes after 30 mins by rapid filtration method. The gist of the method:
as §1

In experiment [6] the target is T5, Alpha-1A adrenergic receptor (Rattus norvegicus, UniProt P43140).
T5 sequence (P43140 whole entry): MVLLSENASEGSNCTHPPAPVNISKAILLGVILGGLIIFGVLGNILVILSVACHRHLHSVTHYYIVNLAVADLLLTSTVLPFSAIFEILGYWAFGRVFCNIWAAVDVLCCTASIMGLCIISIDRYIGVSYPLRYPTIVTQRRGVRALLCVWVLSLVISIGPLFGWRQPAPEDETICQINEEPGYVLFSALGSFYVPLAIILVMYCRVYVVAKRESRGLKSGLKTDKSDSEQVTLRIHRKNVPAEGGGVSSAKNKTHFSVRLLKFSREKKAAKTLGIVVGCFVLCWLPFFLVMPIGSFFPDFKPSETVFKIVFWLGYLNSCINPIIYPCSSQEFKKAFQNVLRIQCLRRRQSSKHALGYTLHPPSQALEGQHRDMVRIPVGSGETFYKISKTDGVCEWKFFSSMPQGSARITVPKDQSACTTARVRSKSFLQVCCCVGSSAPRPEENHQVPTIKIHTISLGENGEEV
As to the kind of experiment: Antagonist activity at alpha1A adrenergic receptor in Wistar rat prostatic rat vas deferens assessed as inhibition of noradrenaline-induced contraction preincubated for 30 mins followed by noradrenaline addition measured after 45 mins in presence of cocaine hydrochloride. The format is functional. To be noted: read-out: pA2 (converted). The gist of the method: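 Prostatic rat vas deferens, 2 cm portions, held at 0.35 g in Tyrode (pH 7.4, 37 °C, 95% O2/5% CO2). Cocaine 10 μM added 20 min before the agonist. Tissue equilibrated 45 min and primed twice with 10 μM noradrenaline. Isotonic cumulative noradrenaline curves were run before and after 30 min antagonist. pA2 came from Schild plots (≥3 concentrations); otherwise pKB (van Rossum). n ≥ 4.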

Consider `COc1cc2nc(N3CCN(C(=O)c4ccco4)[C@H]4CCCC[C@H]43)nc(N)c2cc1OC` [CYCLAZOSIN], for which, in experiment [1], the pKb turned out to be 8.86. In addition, the Ki in experiment [2] is 0.135 to 0.692 nM.

For the compound `COc1cc2nc(N3CCN(C(=O)c4ccco4)[C@@H]4CCCC[C@@H]43)nc(N)c2cc1OC`, the Ki in experiment [3] was 0.589 nM; in experiment [4], 0.0708 nM; in experiment [5], 0.0603 nM. For the same compound, in experiment [1], the negative logarithm of the Kb (pKb) was 9.67. The Kb in experiment [6] is 0.589 nM.

Source of the values: ChEMBL document CHEMBL4118202, “Chiral analogues of (+)-cyclazosin as potent α1B-adrenoceptor selective antagonist” (Bioorg Med Chem, 2018).
